Assay results reported in ChEMBL document CHEMBL1275263, “Synthesis and evaluation of stilbene derivatives as a potential imaging agent of amyloid plaques” (Bioorg Med Chem, 2010).

How the values were obtained:
[1] = Binding to amyloid beta (1 to 40) fibrils assessed as fold increase in compound fluorescence at 30 uM by fluorescence assay relative to control
[2] = Binding affinity to amyloid beta (1 to 40)
In short: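 Aβ40 peptide in PBS (pH 7.4), brought to 200 final and shaken gently at 37 °C for 48 h to form fibrils, which were confirmed by ThT assay. Dye fluorescence was measured with the fibrils in PBS, with excitation and emission maxima determined by spectral scans. KD came from nonlinear regression fitting a one-site binding model, from 5 replicate experiments (N = 5).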

SMILES | Ratio [1] | Kd [2] [nM]
Cc1ccc2c(c1)sc(-c1ccc(N(C)C)cc1)[n+]2C [THIOFLAVIN T] | – | 2300
CNc1ccc(/C=C/c2cccc(OC)c2)cc1 | 9.3 | 17900
CNc1ccc(/C=C/c2ccc(Br)cc2)cc1 | 25.8 | 1130

Continued by falling Kd [2], values first:

Ratio [1] | Kd [2] [nM] | SMILES
8.91 | 2890 | CN(CCO)c1ccc(/C=C/c2cccc(Br)c2)cc1
15.7 | 1840 | CN(CCO)c1ccc(/C=C/c2ccc(Br)cc2)cc1
– | 300 | CNc1ccc(-c2nc3ccccc3s2)cc1
